Results reported in ChEMBL document CHEMBL1148016, “Synthesis of 1,3-diphenyl-2-propen-1-one derivatives and evaluation of their biological activities” (Bioorg Med Chem, 2007).
Calls of active or inactive are those of the source. The rule behind the calls is not given here.

Experiments:
[1] = test system: Microglia; assay: Suppression of LPS-induced NO production in Sprague-Dawley rat microglia after 24 hrs; assay type: functional, cell-based
Procedure, shortened: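 Primary microglia from postnatal day-1 Sprague–Dawley rat cortex, grown 10–14 days in MEM/10% FBS, detached by shaking and replated. Cells given LPS 1 µg/mL with compound (1, 5, 10, 20 µM) for 24 h at 37 °C. Supernatant nitrite measured by Griess reaction at 540 nm. Three independent experiments in triplicate.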

[2] = DPPH radical scavenging activity; assay type: functional
Procedure, shortened: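 Compound mixed with 0.1 mM acetic acid buffer and warmed to 25 °C for 5 min, then 0.2 mM DPPH in ethanol added. Absorbance read at 517 nm after 30 min. Scavenging rate (%) = {1 − (A − C)/B} × 100, with sample, colour-contrast and blank absorbances. 50% scavenging concentration calculated from the scavenging rate.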

[3] = test system: Cortical neurone; assay: Inhibition of glutamate-induced neurotoxicity in mouse cortical neurons assessed as cell death at 5 uM after 24 hrs relative to NMDA; assay type: functional
Procedure, shortened: (§1)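 Mixed cortical neuron/glia cultures from fetal day-15 mouse cortex, on poly-D-lysine/laminin. Cytosine arabinoside 10 uM from DIV 6. Cultures exposed in serum-free MEM to 60 µM glutamate plus compound for 24 h at 37 °C. Viability by WST-1 (1:10, 2 h, 37 °C), read at 450 nm with 650 nm reference and normalized to untreated wells. Three independent experiments in triplicate.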

[4] = test system: Cortical neurone; assay: Inhibition of glutamate-induced neurotoxicity in mouse cortical neurons assessed as cell death at 10 uM after 24 hrs relative to NMDA; assay type: functional; procedure, shortened: as §1

Question: Which Activity [1] does the source give for `COc1cc(/C=C/C(=O)c2ccc(OC)c(F)c2)ccc1O` here?
Answer: The Activity was “Active”.

Question: What about the IC50 [2] of the same molecule?
Answer: The IC50 was 52.5 µM.

Question: What does the source list for `COc1cc(/C=C/C(=O)c2ccc3c(c2)OCO3)ccc1O`?
Answer: Activity [1]: Active; Activity [3]: Active; Activity [4]: Active; IC50 [2]: 46 µM

Question: For `COc1cc(/C=C/C(=O)c2ccc([Si](C)(C)C)cc2)ccc1O`, which Activity [1] is on record?
Answer: The Activity was “Active”.

Question: And the IC50 [2]?
Answer: Its IC50 is 52.8 µM.

Question: Which Activity [1] does the source give for `COc1cc(/C=C/C(=O)c2ccc(C(F)(F)F)cc2)ccc1O` here?
Answer: The Activity was “Active”.

Question: What about the IC50 [2] of the same molecule?
Answer: Its IC50 is 43.8 µM.

Question: For `COc1cc(/C=C/C=O)ccc1O` [CONIFERYL ALDEHYDE], which IC50 [2] is on record?
Answer: The IC50 was 64.6 µM.

Question: For `COc1cc(/C=C/C(=O)c2cc(F)c(F)c(F)c2)ccc1O`, which Activity [1] is on record?
Answer: The Activity was “Active”.

Question: And the Activity [3]?
Answer: The Activity was “Active”.

Question: And the Activity [4]?
Answer: Its Activity is “Active”.

Question: And the IC50 [2]?
Answer: The IC50 was 53.2 µM.

Question: With `COc1cc(/C=C/C(=O)c2c(O)c3ccccc3oc2=O)ccc1O` as the molecule, how does the Activity [1] read?
Answer: Its Activity is “Active”.

Question: What about the Activity [3] of the same molecule?
Answer: Its Activity is “Active”.

Question: What about the Activity [4] of the same molecule?
Answer: The Activity was “Active”.

Question: And the IC50 [2]?
Answer: Its IC50 is 52.5 µM.

Question: Which results are given for `COc1cc(/C=C/C(=O)c2c(O)c3ccccc3oc2=O)ccc1O[Si](C)(C)C(C)(C)C`?
Answer: Activity [1]: Active; IC50 [2]: 45.5 µM
